Experimental data from ChEMBL document CHEMBL1132334, “Discovery of 1,6-naphthyridines as a novel class of potent and selective human cytomegalovirus inhibitors” (J Med Chem, 1999).
≈ marks a conversion by molar mass, not a printed value.

How the values were obtained:
Hs68 [1] = assay: Cytotoxicity in the Hs 68 cell line; assay type: functional; conditions: Homo sapiens
Human betaherpesvirus 5 = assay: Anti-HCMV activity in the human fibroblast Hs 68 cell line; assay type: functional, organism-based; conditions: Human betaherpesvirus 5, Hs68
Outline: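 Hs68 human fibroblasts infected with HCMV strain AD169 at MOI 0.001, with or without compound, incubated 7 days. Plaques then counted under the microscope. Mean of duplicate values, experiments done at least twice.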

Hs68 [2] = assay: Cytotoxicity in the human fibroblast Hs 68 cell line; assay type: functional
Outline: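 Hs68 fibroblasts plated at 1000 cells/well and incubated overnight. Medium then replaced with compound, six serial 2-fold dilutions (3.2-100 µg/mL) in triplicate, for 72 h. Proliferation read by [³H]thymidine uptake with scintillation counting and expressed as percent of untreated control; CC50 is the concentration giving 50% inhibition.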

For `COc1cccc(CNC(=O)c2ccc3cnccc3n2)c1`, which CC50 (Hs68 [1]) is on record?
Its CC50 is 100 µg/mL (≈ 341 µM).

What about the IC50 (Human betaherpesvirus 5) of the same molecule?
Its IC50 is 2.1 µg/mL (≈ 7.16 µM).

`O=C(NCc1ccccc1)c1ccc2cnccc2n1` was tested. Which CC50 (Hs68 [2]) did it give?
Its CC50 is 71 µg/mL (≈ 270 µM).

And the IC50 (Human betaherpesvirus 5)?
Its IC50 is 1 µg/mL (≈ 3.8 µM).

How did the CC50 (Hs68 [1]) turn out when `COc1ccccc1CCNC(=O)c1ccc2cnccc2n1` was run?
Its CC50 is 17 µg/mL (≈ 55.3 µM).

And the IC50 (Human betaherpesvirus 5)?
Its IC50 is 6 µg/mL (≈ 19.5 µM).

`CC[C@H](C)Oc1ccccc1CNC(=O)c1ccc2cnccc2n1` was tested. Which CC50 (Hs68 [2]) did it give?
The CC50 was 3.1 µg/mL (≈ 9.24 µM).

And the IC50 (Human betaherpesvirus 5)?
The IC50 was 0.03 µg/mL (≈ 0.0894 µM).

Which results are given for `CC(C)Oc1ccccc1CNC(=O)c1ccc2cnccc2n1`?
CC50 (Hs68 [2]): 2.5 µg/mL (≈ 7.78 µM); IC50 (Human betaherpesvirus 5): 0.005 µg/mL (≈ 0.0156 µM)

`O=C(NCCc1ccccc1)c1ccc2cnccc2n1` was tested. Which CC50 (Hs68 [2]) did it give?
The CC50 was 5 µg/mL (≈ 18 µM).

What about the IC50 (Human betaherpesvirus 5) of the same molecule?
The IC50 was 0.78 µg/mL (≈ 2.81 µM).

With `O=C(NCc1ccccc1Br)c1ccc2cnccc2n1` as the molecule, how does the CC50 (Hs68 [2]) read?
The CC50 was 100 µg/mL (≈ 292 µM).

What about the IC50 (Human betaherpesvirus 5) of the same molecule?
The IC50 was 0.7 µg/mL (≈ 2.05 µM).

Which CC50 (Hs68 [2]) does the source give for `C=Cc1cncc2ccc(C(=O)NCc3ccccc3OC(C)C)nc12` here?
The CC50 was 17 µg/mL (≈ 48.9 µM).

What about the IC50 (Human betaherpesvirus 5) of the same molecule?
Its IC50 is 0.003 µg/mL (≈ 0.00864 µM).

Which results are given for `Nc1nc2c(ncn2COC(CO)CO)c(=O)[nH]1` [GANCICLOVIR]?
CC50 (Hs68 [1]): 12.5 µg/mL (≈ 49 µM); IC50 (Human betaherpesvirus 5): 0.3 µg/mL (≈ 1.18 µM)

For `Cc1cncc2ccc(C(=O)NCc3ccccc3OC(C)C)nc12`, which CC50 (Hs68 [2]) is on record?
The CC50 was 3 µg/mL (≈ 8.94 µM).

What about the IC50 (Human betaherpesvirus 5) of the same molecule?
The IC50 was 0.0004 µg/mL (≈ 0.00119 µM).

What does the source list for `CC(C)Oc1ccccc1CNC(=O)c1ccc2cncc(Br)c2n1`?
CC50 (Hs68 [2]): 9 µg/mL (≈ 22.5 µM); IC50 (Human betaherpesvirus 5): 0.15 µg/mL (≈ 0.375 µM)

Which results are given for `COc1ccccc1CNC(=O)c1cc(C)c2cnccc2n1`?
CC50 (Hs68 [2]): 8 µg/mL (≈ 26 µM); IC50 (Human betaherpesvirus 5): 11 µg/mL (≈ 35.8 µM)

How did the CC50 (Hs68 [1]) turn out when `COc1ccc(CNC(=O)c2ccc3cnccc3n2)cc1` was run?
The CC50 was 50 µg/mL (≈ 170 µM).

And the IC50 (Human betaherpesvirus 5)?
Its IC50 is > 50 µg/mL.

Which results are given for `O=C(NCc1cccc(Br)c1)c1ccc2cnccc2n1`?
CC50 (Hs68 [2]): 50 µg/mL (≈ 146 µM); IC50 (Human betaherpesvirus 5): 2.2 µg/mL (≈ 6.43 µM)

Which results are given for `O=C(NCc1ccc(Br)cc1)c1ccc2cnccc2n1`?
CC50 (Hs68 [2]): 10 µg/mL (≈ 29.2 µM); IC50 (Human betaherpesvirus 5): > 10 µg/mL

What does the source list for `CC(C)(C)Oc1ccccc1CNC(=O)c1ccc2cnccc2n1`?
CC50 (Hs68 [2]): 4.4 µg/mL (≈ 13.1 µM); IC50 (Human betaherpesvirus 5): 0.04 µg/mL (≈ 0.119 µM)

`CC(C)Oc1cccc(CNC(=O)c2ccc3cnccc3n2)c1` was tested. Which CC50 (Hs68 [2]) did it give?
Its CC50 is 8.4 µg/mL (≈ 26.1 µM).

What about the IC50 (Human betaherpesvirus 5) of the same molecule?
Its IC50 is 3.6 µg/mL (≈ 11.2 µM).

How did the CC50 (Hs68 [2]) turn out when `CC[C@@H](C)Oc1ccccc1CNC(=O)c1ccc2cnccc2n1` was run?
The CC50 was 0.1 µg/mL (≈ 0.298 µM).

What about the IC50 (Human betaherpesvirus 5) of the same molecule?
Its IC50 is 0.003 µg/mL (≈ 0.00894 µM).

For `O=C(Nc1ccccc1)c1ccc2cnccc2n1`, which CC50 (Hs68 [1]) is on record?
Its CC50 is 50 µg/mL (≈ 201 µM).

And the IC50 (Human betaherpesvirus 5)?
The IC50 was 50 µg/mL (≈ 201 µM).

For `CC(C)Oc1ccccc1CNC(=O)c1ccc2cncc(Cl)c2n1`, which CC50 (Hs68 [2]) is on record?
The CC50 was 6 µg/mL (≈ 16.9 µM).

What about the IC50 (Human betaherpesvirus 5) of the same molecule?
Its IC50 is 0.03 µg/mL (≈ 0.0843 µM).
